Active and inactive are the calls of the source. The rule behind the calls is not given here.
Legend:
Assay type in all cases: functional, organism-based
Saccharomyces cerevisiae [1] = assay: Growth inhibition of Saccharomyces cerevisiae harboring GEF1 deletion mutant at 400 uM measured for 11 hrs by HOP assay
Outline: (§1)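 Pooled homozygous (HOP) or heterozygous (HIP) deletion collections were profiled at 400 µM in two independent experiments, with strain sensitivity read from barcode abundance. Hits were retested as individual log-phase strains in YPD with serial compound dilutions, start OD600 0.01 and 2% DMSO. OD600 was read at 11 h and fitted by logistic regression against HO/YDL227C as wild-type reference.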

Saccharomyces cerevisiae [2] = assay: Growth inhibition of Saccharomyces cerevisiae harboring FTR1 deletion mutant at 400 uM measured for 11 hrs by HOP assay; outline: as §1
Saccharomyces cerevisiae [3] = assay: Growth inhibition of Saccharomyces cerevisiae harboring FET3 deletion mutant at 400 uM measured for 11 hrs by HOP assay; outline: as §1
Saccharomyces cerevisiae [4] = assay: Growth inhibition of wild type Saccharomyces cerevisiae BY4743 at 500 uM measured for 15 hrs in presence of Fe2+
Saccharomyces cerevisiae [5] = assay: Growth inhibition of Saccharomyces cerevisiae harboring GRX6 deletion mutant at 400 uM measured for 11 hrs by HOP assay; outline: as §1
Saccharomyces cerevisiae [6] = assay: Growth inhibition of Saccharomyces cerevisiae harboring PIB2 deletion mutant at 400 uM measured for 11 hrs by HIP assay; outline: as §1
Saccharomyces cerevisiae [7] = assay: Growth inhibition of Saccharomyces cerevisiae harboring CCC2 deletion mutant at 400 uM measured for 11 hrs by HOP assay; outline: as §1
Saccharomyces cerevisiae [8] = assay: Growth inhibition of wild type Saccharomyces cerevisiae BY4743 at 100 uM measured for 15 hrs in presence of Fe2+

Structure (SMILES)	growth inhibition (GI) (Saccharomyces cerevisiae [1])	growth inhibition (GI) (Saccharomyces cerevisiae [2])	growth inhibition (GI) (Saccharomyces cerevisiae [3])	growth inhibition (GI) (Saccharomyces cerevisiae [4])	growth inhibition (GI) (Saccharomyces cerevisiae [5])	growth inhibition (GI) (Saccharomyces cerevisiae [6])	growth inhibition (GI) (Saccharomyces cerevisiae [7])	growth inhibition (GI) (Saccharomyces cerevisiae [8])
Cc1cc2c(C(C)C)c(O)c(O)c(C=O)c2c(O)c1-c1c(C)cc2c(C(C)C)c(O)c(O)c(C=O)c2c1O	Active	Active	Active	inactive	Active	inactive	Active	–
O=C(O)c1ccc(-n2nc(-c3ccccc3O)nc2-c2ccccc2O)cc1	inactive	–	Active	–	–	–	–	inactive

— ChEMBL document CHEMBL4196102, “Yeast Chemogenomic Profiling Reveals Iron Chelation To Be the Principle Cell Inhibitory Mode of Action of Gossypol” (J Med Chem, 2018)
